Source: ChEMBL document CHEMBL4043093, “2-Oxo-3, 4-dihydropyrimido[4, 5-d]pyrimidinyl derivatives as new irreversible pan fibroblast growth factor receptor (FGFR) inhibitors” (Eur J Med Chem, 2017)

Key:
[1] = tested on: Tyrosine-protein kinase ABL1 (Homo sapiens), P00519 [H396P]; assay: Inhibition of human non-phosphorylated ABL1 H396P mutant (S229 to K512 residues) expressed in HEK293 cells assessed as residual activity at 1000 nM after 30 mins by Kinomescan method relative to control; type: cell-based
Summary of the method: (§1)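 KINOMEscan binding panel of 456 kinases, with the test compound at a single concentration of 1 µM. Read-out is Percent Control.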

[2] = tested on: Tyrosine-protein kinase ABL1 (Homo sapiens), P00519 [Y253F]; assay: Inhibition of human phosphorylated ABL1 Y253F mutant (S229 to K512 residues) expressed in HEK293 cells assessed as residual activity at 1000 nM after 30 mins by Kinomescan method relative to control; type: cell-based
Summary of the method: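 Single-point screen at a fixed 1 µM, run within a 456-kinase DiscoveRx KINOMEscan panel. Each kinase's read-out is Percent Control, i.e. signal relative to a control without compound. Hits were scored by a Percent Control < 35 cut-off, and an S(35) selectivity score was calculated across the non-mutant kinases.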

[3] = tested on: Serine/threonine-protein kinase B-raf (Homo sapiens), P15056 [V600E]; assay: Inhibition of human partial length BRAF V600E mutant (S429 to E741 residues) expressed in HEK293 cells assessed as residual activity at 1000 nM after 30 mins by Kinomescan method relative to control; type: cell-based; summary of the method: as §1
[4] = biological target: Calcium/calmodulin-dependent protein kinase type II subunit alpha (Homo sapiens) (UniProt Q9UQM7); assay: Inhibition of wild-type human partial length CAMK2A (M1 to K328 residues) expressed in Escherichia coli BL21 assessed as residual activity at 1000 nM after 30 mins by Kinomescan method relative to control
[5] = biological target: Macrophage colony-stimulating factor 1 receptor (Homo sapiens) (UniProt P07333); assay: Inhibition of wild-type human partial length CSF1R (I564 to S939 residues) expressed in Escherichia coli BL21 assessed as residual activity at 1000 nM after 30 mins by Kinomescan method relative to control
[6] = biological target: Dual specificity tyrosine-phosphorylation-regulated kinase 1B (Homo sapiens) (UniProt Q9Y463); assay: Inhibition of wild-type human full length DYRK1B (M1 to S629 residues) expressed in Escherichia coli BL21 assessed as residual activity at 1000 nM after 30 mins by Kinomescan method relative to control
Summary of the method: (§2)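 Single-concentration screen at 1 µM across a 456-kinase KINOMEscan panel. The read-out is Percent Control for each kinase.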

[7] = tested on: Epidermal growth factor receptor (Homo sapiens), P00533 [UNDEFINED MUTATION]; assay: Inhibition of human partial length EGFR E746-A750del mutant expressed in Escherichia coli BL21 assessed as residual activity at 1000 nM after 30 mins by Kinomescan method relative to control; summary of the method: as §1
[8] = biological target: Receptor tyrosine-protein kinase erbB-3 (Homo sapiens) (UniProt P21860); assay: Inhibition of wild-type human partial length ERBB3 (G684 to A987 residues) expressed in HEK293 cells assessed as residual activity at 1000 nM after 30 mins by Kinomescan method relative to control; type: cell-based
[9] = biological target: Tyrosine-protein kinase Fes/Fps (Homo sapiens) (UniProt P07332); assay: Inhibition of wild-type human partial length FES (I527 to R822 residues) expressed in Escherichia coli BL21 assessed as residual activity at 1000 nM after 30 mins by Kinomescan method relative to control
[10] = tested on: Mast/stem cell growth factor receptor Kit (Homo sapiens), P10721 [L576P]; assay: Inhibition of human partial length KIT L576P mutant (Y545 to D952 residues) expressed in Escherichia coli BL21 assessed as residual activity at 1000 nM after 30 mins by Kinomescan method relative to control; summary of the method: as §1
[11] = biological target: Serine/threonine-protein kinase LATS1 (Homo sapiens) (UniProt O95835); assay: Inhibition of wild-type human partial length LATS1 (Q678 to V1130 residues) expressed in Escherichia coli BL21 assessed as residual activity at 1000 nM after 30 mins by Kinomescan method relative to control
[12] = biological target: Macrophage-stimulating protein receptor (Homo sapiens) (UniProt Q04912); assay: Inhibition of wild-type human partial length MST1R (I1057 to L1363 residues) expressed in Escherichia coli BL21 assessed as residual activity at 1000 nM after 30 mins by Kinomescan method relative to control
[13] = biological target: Myosin light chain kinase family member 4 (Homo sapiens) (UniProt Q86YV6); assay: Inhibition of wild-type human partial length MYLK4 (V79 to S380 residues) expressed in Escherichia coli BL21 assessed as residual activity at 1000 nM after 30 mins by Kinomescan method relative to control
[14] = biological target: Myosin-IIIb (Homo sapiens) (UniProt Q8WXR4); assay: Inhibition of wild-type human partial length MYO3B (M1 to D357 residues) expressed in Escherichia coli BL21 assessed as residual activity at 1000 nM after 30 mins by Kinomescan method relative to control
[15] = biological target: Serine/threonine-protein kinase OSR1 (Homo sapiens) (UniProt O95747); assay: Inhibition of wild-type human full length OSR1 (M1 to S527 residues) expressed in HEK293 cells assessed as residual activity at 1000 nM after 30 mins by Kinomescan method relative to control; type: cell-based; summary of the method: as §2
[16] = biological target: Cyclin-dependent kinase 18 (Homo sapiens) (UniProt Q07002); assay: Inhibition of wild-type human full length PCTK3 (M3 to F474 residues) expressed in Escherichia coli BL21 assessed as residual activity at 1000 nM after 30 mins by Kinomescan method relative to control; summary of the method: as §2
[17] = biological target: Serine/threonine-protein kinase pim-2 (Homo sapiens) (UniProt Q9P1W9); assay: Inhibition of wild-type human partial length PIM2 (M1 to E291 residues) expressed in Escherichia coli BL21 assessed as residual activity at 1000 nM after 30 mins by Kinomescan method relative to control
[18] = biological target: Serine/threonine-protein kinase 36 (Homo sapiens) (UniProt Q9NRP7); assay: Inhibition of wild-type human partial length STK36 (M1 to T271 residues) expressed in Escherichia coli BL21 assessed as residual activity at 1000 nM after 30 mins by Kinomescan method relative to control
[19] = biological target: Tyrosine-protein kinase TXK (Homo sapiens) (UniProt P42681); assay: Inhibition of wild-type human partial length TXK (L238 to W527 residues) expressed in Escherichia coli BL21 assessed as residual activity at 1000 nM after 30 mins by Kinomescan method relative to control
[20] = biological target: Serine/threonine-protein kinase WNK2 (Homo sapiens) (UniProt Q9Y3S1); assay: Inhibition of wild-type human partial length WNK2 (V47 to D482 residues) expressed in HEK293 cells assessed as residual activity at 1000 nM after 30 mins by Kinomescan method relative to control; type: cell-based
[21] = biological target: Serine/threonine-protein kinase WNK4 (Homo sapiens) (UniProt Q96J92); assay: Inhibition of wild-type human partial length WNK4 (A31 to D461 residues) expressed in HEK293 cells assessed as residual activity at 1000 nM after 30 mins by Kinomescan method relative to control; type: cell-based

Sequence of Macrophage colony-stimulating factor 1 receptor (Homo sapiens) (P07333 whole entry, the tested form may be a part): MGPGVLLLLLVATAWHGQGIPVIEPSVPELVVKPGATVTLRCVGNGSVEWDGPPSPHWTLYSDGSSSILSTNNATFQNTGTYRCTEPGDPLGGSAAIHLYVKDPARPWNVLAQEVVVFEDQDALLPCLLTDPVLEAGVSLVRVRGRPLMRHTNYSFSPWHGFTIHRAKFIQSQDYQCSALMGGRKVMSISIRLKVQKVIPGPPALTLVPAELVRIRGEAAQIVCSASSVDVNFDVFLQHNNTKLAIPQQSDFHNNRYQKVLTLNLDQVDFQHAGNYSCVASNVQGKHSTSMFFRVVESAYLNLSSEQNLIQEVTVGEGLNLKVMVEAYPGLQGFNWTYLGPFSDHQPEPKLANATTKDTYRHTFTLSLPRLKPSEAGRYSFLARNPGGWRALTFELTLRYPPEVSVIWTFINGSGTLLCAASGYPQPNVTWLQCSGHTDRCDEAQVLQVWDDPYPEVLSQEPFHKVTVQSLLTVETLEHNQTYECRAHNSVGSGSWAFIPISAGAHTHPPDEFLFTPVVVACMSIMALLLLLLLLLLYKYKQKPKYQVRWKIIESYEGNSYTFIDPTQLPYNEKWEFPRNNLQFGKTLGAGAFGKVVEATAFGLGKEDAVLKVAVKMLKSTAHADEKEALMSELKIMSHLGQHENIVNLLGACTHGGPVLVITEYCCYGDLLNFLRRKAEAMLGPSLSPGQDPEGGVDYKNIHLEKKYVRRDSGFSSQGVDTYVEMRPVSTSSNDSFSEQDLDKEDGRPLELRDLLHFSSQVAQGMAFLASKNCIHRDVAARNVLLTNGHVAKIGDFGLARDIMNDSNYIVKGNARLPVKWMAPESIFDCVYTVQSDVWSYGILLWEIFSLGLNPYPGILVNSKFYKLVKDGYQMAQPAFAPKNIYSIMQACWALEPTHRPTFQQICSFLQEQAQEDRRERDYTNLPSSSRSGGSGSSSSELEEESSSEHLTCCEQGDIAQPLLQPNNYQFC
Sequence of Tyrosine-protein kinase TXK (Homo sapiens) (P42681 whole entry, the tested form may be a part): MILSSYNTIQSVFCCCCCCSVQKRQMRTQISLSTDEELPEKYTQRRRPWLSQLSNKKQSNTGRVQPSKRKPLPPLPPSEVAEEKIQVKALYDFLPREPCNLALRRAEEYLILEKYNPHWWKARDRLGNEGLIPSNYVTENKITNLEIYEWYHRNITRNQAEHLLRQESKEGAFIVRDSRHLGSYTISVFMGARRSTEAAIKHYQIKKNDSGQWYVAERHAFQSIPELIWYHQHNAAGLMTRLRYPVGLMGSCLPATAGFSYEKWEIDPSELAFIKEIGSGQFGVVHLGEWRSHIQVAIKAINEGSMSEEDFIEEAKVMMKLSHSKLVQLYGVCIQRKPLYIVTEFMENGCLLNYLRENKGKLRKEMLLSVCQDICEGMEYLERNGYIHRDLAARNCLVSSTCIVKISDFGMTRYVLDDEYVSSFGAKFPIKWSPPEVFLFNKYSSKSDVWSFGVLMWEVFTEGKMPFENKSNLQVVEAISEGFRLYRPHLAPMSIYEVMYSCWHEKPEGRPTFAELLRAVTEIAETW
Sequence of Dual specificity tyrosine-phosphorylation-regulated kinase 1B (Homo sapiens) (Q9Y463 whole entry, looked up, the tested form may be a part): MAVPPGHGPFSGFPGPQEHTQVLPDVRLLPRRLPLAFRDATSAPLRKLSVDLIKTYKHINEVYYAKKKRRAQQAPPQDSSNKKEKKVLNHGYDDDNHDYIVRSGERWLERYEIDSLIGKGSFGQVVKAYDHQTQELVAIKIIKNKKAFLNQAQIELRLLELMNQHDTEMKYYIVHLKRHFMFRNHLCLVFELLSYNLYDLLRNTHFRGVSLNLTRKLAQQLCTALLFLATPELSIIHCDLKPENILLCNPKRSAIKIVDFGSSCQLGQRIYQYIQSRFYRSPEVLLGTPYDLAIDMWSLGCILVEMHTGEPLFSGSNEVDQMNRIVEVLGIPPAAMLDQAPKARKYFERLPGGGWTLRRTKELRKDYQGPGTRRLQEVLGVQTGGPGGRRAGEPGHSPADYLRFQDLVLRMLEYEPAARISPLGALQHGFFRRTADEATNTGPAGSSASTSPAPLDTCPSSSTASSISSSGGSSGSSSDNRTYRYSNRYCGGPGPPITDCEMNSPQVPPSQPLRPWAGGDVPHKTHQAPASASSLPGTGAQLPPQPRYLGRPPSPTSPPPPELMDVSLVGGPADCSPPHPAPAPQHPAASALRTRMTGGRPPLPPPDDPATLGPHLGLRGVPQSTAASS
Sequence of Serine/threonine-protein kinase WNK2 (Homo sapiens) (Q9Y3S1 whole entry, the tested form may be a part): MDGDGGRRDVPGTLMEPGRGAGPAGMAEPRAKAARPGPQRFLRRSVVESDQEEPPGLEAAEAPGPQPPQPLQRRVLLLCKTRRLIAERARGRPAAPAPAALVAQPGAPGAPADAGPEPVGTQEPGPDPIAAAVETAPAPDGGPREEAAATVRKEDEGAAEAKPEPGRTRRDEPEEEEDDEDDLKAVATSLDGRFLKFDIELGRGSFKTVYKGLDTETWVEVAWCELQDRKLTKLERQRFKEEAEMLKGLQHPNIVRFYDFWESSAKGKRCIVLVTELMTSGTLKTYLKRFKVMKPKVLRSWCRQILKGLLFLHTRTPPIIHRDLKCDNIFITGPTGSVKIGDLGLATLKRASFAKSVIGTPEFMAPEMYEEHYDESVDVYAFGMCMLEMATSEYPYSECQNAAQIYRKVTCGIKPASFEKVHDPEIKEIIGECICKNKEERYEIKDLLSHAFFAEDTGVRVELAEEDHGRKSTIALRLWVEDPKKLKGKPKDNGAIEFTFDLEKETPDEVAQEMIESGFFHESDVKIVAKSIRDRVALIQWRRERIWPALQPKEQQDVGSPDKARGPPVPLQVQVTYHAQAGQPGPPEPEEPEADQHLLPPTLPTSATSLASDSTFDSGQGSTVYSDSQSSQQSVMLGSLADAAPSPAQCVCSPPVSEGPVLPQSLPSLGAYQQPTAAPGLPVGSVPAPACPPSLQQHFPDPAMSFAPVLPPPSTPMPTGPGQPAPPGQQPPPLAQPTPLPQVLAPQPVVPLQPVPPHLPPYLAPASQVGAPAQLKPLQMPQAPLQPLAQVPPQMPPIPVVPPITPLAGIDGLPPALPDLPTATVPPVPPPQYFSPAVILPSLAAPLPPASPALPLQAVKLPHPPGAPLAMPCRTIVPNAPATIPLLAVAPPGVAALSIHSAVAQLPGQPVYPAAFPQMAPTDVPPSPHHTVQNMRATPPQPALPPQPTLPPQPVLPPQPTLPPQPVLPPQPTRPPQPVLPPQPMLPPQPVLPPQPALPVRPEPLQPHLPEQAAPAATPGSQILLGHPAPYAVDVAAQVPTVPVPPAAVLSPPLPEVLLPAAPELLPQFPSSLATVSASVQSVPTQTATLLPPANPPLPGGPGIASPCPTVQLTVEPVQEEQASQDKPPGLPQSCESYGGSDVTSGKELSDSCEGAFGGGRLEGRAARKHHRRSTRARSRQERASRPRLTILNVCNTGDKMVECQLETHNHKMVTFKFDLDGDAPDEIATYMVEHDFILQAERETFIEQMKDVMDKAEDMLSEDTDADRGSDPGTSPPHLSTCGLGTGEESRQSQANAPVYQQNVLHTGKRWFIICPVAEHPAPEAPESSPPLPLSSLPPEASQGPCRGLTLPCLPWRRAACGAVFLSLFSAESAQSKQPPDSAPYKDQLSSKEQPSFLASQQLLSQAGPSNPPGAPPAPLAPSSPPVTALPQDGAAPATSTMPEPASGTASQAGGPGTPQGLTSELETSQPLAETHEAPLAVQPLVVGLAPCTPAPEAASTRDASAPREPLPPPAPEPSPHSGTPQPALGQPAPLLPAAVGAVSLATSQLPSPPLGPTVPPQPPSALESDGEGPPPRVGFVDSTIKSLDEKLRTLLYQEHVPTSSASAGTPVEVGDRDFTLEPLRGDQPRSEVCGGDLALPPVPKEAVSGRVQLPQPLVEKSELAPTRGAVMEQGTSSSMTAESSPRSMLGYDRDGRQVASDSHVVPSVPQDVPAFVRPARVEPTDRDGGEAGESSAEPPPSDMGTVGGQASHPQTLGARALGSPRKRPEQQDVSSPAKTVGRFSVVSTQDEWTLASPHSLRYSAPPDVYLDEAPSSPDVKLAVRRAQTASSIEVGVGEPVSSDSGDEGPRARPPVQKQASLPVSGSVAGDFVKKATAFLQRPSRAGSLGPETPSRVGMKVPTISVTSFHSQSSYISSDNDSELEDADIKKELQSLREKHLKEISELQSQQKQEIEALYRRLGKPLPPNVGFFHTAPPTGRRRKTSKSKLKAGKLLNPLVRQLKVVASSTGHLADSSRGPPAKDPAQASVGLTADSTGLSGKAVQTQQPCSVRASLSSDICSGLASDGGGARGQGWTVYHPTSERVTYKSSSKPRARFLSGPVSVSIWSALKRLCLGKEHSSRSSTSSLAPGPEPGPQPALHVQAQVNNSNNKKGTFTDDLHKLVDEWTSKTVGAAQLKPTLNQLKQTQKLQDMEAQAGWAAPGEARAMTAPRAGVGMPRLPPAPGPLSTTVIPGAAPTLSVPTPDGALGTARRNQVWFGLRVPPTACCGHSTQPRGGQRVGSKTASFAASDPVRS
Sequence of Calcium/calmodulin-dependent protein kinase type II subunit alpha (Homo sapiens) (Q9UQM7 whole entry, the tested form may be a part): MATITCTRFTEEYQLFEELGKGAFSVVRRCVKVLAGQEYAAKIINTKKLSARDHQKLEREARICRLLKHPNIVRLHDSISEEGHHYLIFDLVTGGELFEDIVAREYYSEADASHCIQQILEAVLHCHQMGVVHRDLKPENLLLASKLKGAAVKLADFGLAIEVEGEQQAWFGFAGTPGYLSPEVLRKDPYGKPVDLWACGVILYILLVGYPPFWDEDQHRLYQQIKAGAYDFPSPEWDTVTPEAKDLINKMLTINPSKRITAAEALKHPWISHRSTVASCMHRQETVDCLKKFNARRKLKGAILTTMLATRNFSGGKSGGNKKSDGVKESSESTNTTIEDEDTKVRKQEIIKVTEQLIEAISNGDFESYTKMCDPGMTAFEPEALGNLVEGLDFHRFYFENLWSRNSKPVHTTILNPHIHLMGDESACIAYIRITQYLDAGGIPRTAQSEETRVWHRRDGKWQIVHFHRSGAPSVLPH

COc1cc(OC)c(Cl)c(N2Cc3cnc(Nc4ccc(F)cc4)nc3N(C3CCN(C(=O)/C=C/CN(C)C)CC3)C2=O)c1Cl
Activity [1]: 31%
Activity [2]: 38%
Activity [3]: 83%
Activity [4]: 100%
Activity [5]: 0.4%
Activity [6]: 81%
Activity [7]: 100%
Activity [8]: 100%
Activity [9]: 40%
Activity [10]: 2.6%
Activity [11]: 100%
Activity [12]: 95%
Activity [13]: 85%
Activity [14]: 100%
Activity [15]: 100%
Activity [16]: 93%
Activity [17]: 83%
Activity [18]: 100%
Activity [19]: 99%
Activity [20]: 96%
Activity [21]: 100%
